ChEMBL document CHEMBL1255410, “Activity of the investigational fluoroquinolone finafloxacin against ciprofloxacin-sensitive and -resistant Acinetobacter baumannii isolates” (2010)
Converted amounts (≈) assume the structure as drawn.

Assays:
Acinetobacter baumannii [1] = experiment: Antimicrobial activity against Acinetobacter baumannii isolate 2 at pH 7.2; type: functional
In short: (§1)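 MIC by agar dilution on Mueller-Hinton agar under standard conditions (pH 7.2), against isolates with characterized gyrA/parC genes. Agar pH was checked after solidifying. Plates for both drugs were prepared the same day from freshly made media, and MICs were determined simultaneously with the pH 5.8 set.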

Acinetobacter baumannii [2] = experiment: Antimicrobial activity against Acinetobacter baumannii isolate 7 at pH 7.2; type: functional
In short: (§2)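 Agar dilution MIC on Mueller-Hinton agar under standard conditions (pH 7.2). Antibiotic-containing plates were made the same day from freshly prepared medium. Agar pH was checked after solidifying. Both fluoroquinolones were tested simultaneously against A. baumannii isolates with characterized gyrA/parC genes. MICs are in μg/ml.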

Acinetobacter baumannii [3] = experiment: Antimicrobial activity against Acinetobacter baumannii isolate 8 at pH 7.2; type: functional; in short: as §2
Acinetobacter baumannii [4] = experiment: Antimicrobial activity against Acinetobacter baumannii isolate 9 at pH 7.2; type: functional; in short: as §2
Acinetobacter baumannii [5] = experiment: Antimicrobial activity against Acinetobacter baumannii isolate 11 at pH 7.2; type: functional; in short: as §1
Acinetobacter baumannii [6] = experiment: Antimicrobial activity against Acinetobacter baumannii isolate 12 at pH 7.2; type: functional; in short: as §1
Acinetobacter baumannii [7] = experiment: Antimicrobial activity against Acinetobacter baumannii isolate 13 at pH 7.2; type: functional; in short: as §1
Acinetobacter baumannii [8] = experiment: Antimicrobial activity against Acinetobacter baumannii isolate 14 at pH 7.2; type: functional; in short: as §1
Acinetobacter baumannii [9] = experiment: Antimicrobial activity against Acinetobacter baumannii isolate 15 at pH 7.2; type: functional; in short: as §1
Acinetobacter baumannii [10] = experiment: Antimicrobial activity against Acinetobacter baumannii isolate 18 at pH 7.2; type: functional; in short: as §1
Acinetobacter baumannii [11] = experiment: Antimicrobial activity against Acinetobacter baumannii isolate 20 harboring GyrA Ser83-Leu mutation at pH 7.2; type: functional; in short: as §1
Acinetobacter baumannii [12] = experiment: Antimicrobial activity against Acinetobacter baumannii isolate 24 harboring GyrA Ser83-Leu mutation at pH 7.2; type: functional; in short: as §1
Acinetobacter baumannii [13] = experiment: Antimicrobial activity against Acinetobacter baumannii isolate 29 harboring GyrA Ser83-Leu mutation at pH 7.2; type: functional; in short: as §1
Acinetobacter baumannii [14] = experiment: Antimicrobial activity against Acinetobacter baumannii isolate 38 harboring GyrA Ser83-Leu mutation at pH 7.2; type: functional
In short: (§3)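 Agar dilution MIC on Mueller-Hinton agar. For the acidic condition, HCl was added to bring the agar to pH 5.8 before pouring the antibiotic plates, and the pH was checked after the agar set. The standard condition was pH 7.2. Both drugs' plates were made the same day from fresh medium, and MICs were read at the same time.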

Acinetobacter baumannii [15] = experiment: Antimicrobial activity against Acinetobacter baumannii isolate 41 harboring GyrA Ser83-Leu mutation at pH 7.2; type: functional; in short: as §3
Acinetobacter baumannii [16] = experiment: Antimicrobial activity against Acinetobacter baumannii isolate 42 harboring GyrA Ser83-Leu mutation at pH 7.2; type: functional; in short: as §3
Acinetobacter baumannii [17] = experiment: Antimicrobial activity against Acinetobacter baumannii isolate 57 harboring GyrA Ser83-Leu and ParC Ser80-Phe mutation at pH 7.2; type: functional; in short: as §2
Acinetobacter baumannii [18] = experiment: Antimicrobial activity against Acinetobacter baumannii isolate 59 harboring GyrA Ser83-Leu and ParC Glu84-Lys mutation at pH 7.2; type: functional; in short: as §2
Acinetobacter baumannii [19] = experiment: Antimicrobial activity against Acinetobacter baumannii isolate 61 harboring GyrA Ser83-Leu and ParC Ser80-Leu mutation at pH 7.2; type: functional; in short: as §2
Acinetobacter baumannii [20] = experiment: Antimicrobial activity against Acinetobacter baumannii isolate 63 harboring GyrA Ser83-Leu and ParC Glu84-Lys mutation at pH 7.2; type: functional; in short: as §2
Acinetobacter baumannii [21] = experiment: Antimicrobial activity against Acinetobacter baumannii isolate 2 at pH 5.8; type: functional
In short: (§4)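 MIC by agar dilution on Mueller-Hinton agar acidified to pH 5.8 with HCl before antibiotic-containing plates were poured. Agar pH was rechecked once the agar had solidified. Isolates had characterized gyrA/parC genes. Plates for both drugs were made the same day from fresh media, and MICs were read in parallel with the standard-pH set.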

Acinetobacter baumannii [22] = experiment: Antimicrobial activity against Acinetobacter baumannii isolate 3 at pH 5.8; type: functional; in short: as §4
Acinetobacter baumannii [23] = experiment: Antimicrobial activity against Acinetobacter baumannii isolate 6 at pH 5.8; type: functional
In short: (§5)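 Agar dilution MIC on Mueller-Hinton agar acidified to pH 5.8 with HCl before the antibiotic-containing plates were poured. Agar pH was checked after solidifying. Plates were made the same day from fresh medium. Both fluoroquinolones were tested simultaneously against A. baumannii isolates with characterized gyrA/parC genes. MICs are in μg/ml.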

Acinetobacter baumannii [24] = experiment: Antimicrobial activity against Acinetobacter baumannii isolate 8 at pH 5.8; type: functional; in short: as §5
Acinetobacter baumannii [25] = experiment: Antimicrobial activity against Acinetobacter baumannii isolate 12 at pH 5.8; type: functional; in short: as §4
Acinetobacter baumannii [26] = experiment: Antimicrobial activity against Acinetobacter baumannii isolate 13 at pH 5.8; type: functional; in short: as §4
Acinetobacter baumannii [27] = experiment: Antimicrobial activity against Acinetobacter baumannii isolate 14 at pH 5.8; type: functional; in short: as §4
Acinetobacter baumannii [28] = experiment: Antimicrobial activity against Acinetobacter baumannii isolate 15 at pH 5.8; type: functional; in short: as §4
Acinetobacter baumannii [29] = experiment: Antimicrobial activity against Acinetobacter baumannii isolate 17 at pH 5.8; type: functional; in short: as §4
Acinetobacter baumannii [30] = experiment: Antimicrobial activity against Acinetobacter baumannii isolate 19 harboring GyrA Ser83-Leu mutation at pH 5.8; type: functional; in short: as §4
Acinetobacter baumannii [31] = experiment: Antimicrobial activity against Acinetobacter baumannii isolate 20 harboring GyrA Ser83-Leu mutation at pH 5.8; type: functional; in short: as §4
Acinetobacter baumannii [32] = experiment: Antimicrobial activity against Acinetobacter baumannii isolate 26 harboring GyrA Ser83-Leu mutation at pH 5.8; type: functional; in short: as §4
Acinetobacter baumannii [33] = experiment: Antimicrobial activity against Acinetobacter baumannii isolate 27 harboring GyrA Ser83-Leu mutation at pH 5.8; type: functional; in short: as §4
Acinetobacter baumannii [34] = experiment: Antimicrobial activity against Acinetobacter baumannii isolate 34 harboring GyrA Ser83-Leu mutation at pH 5.8; type: functional; in short: as §3
Acinetobacter baumannii [35] = experiment: Antimicrobial activity against Acinetobacter baumannii isolate 35 harboring GyrA Ser83-Leu mutation at pH 5.8; type: functional; in short: as §3
Acinetobacter baumannii [36] = experiment: Antimicrobial activity against Acinetobacter baumannii isolate 37 harboring GyrA Ser83-Leu mutation at pH 5.8; type: functional; in short: as §3
Acinetobacter baumannii [37] = experiment: Antimicrobial activity against Acinetobacter baumannii isolate 42 harboring GyrA Ser83-Leu mutation at pH 5.8; type: functional; in short: as §3
Acinetobacter baumannii [38] = experiment: Antimicrobial activity against Acinetobacter baumannii isolate 48 harboring GyrA Ser83-Leu and ParC Ser80-Leu mutation at pH 5.8; type: functional; in short: as §3
Acinetobacter baumannii [39] = experiment: Antimicrobial activity against Acinetobacter baumannii isolate 49 harboring GyrA Ser83-Leu and ParC Ser80-Leu mutation at pH 5.8; type: functional; in short: as §3
Acinetobacter baumannii [40] = experiment: Antimicrobial activity against Acinetobacter baumannii isolate 55 harboring GyrA Ser83-Leu and ParC Ser80-Leu mutation at pH 5.8; type: functional; in short: as §3
Acinetobacter baumannii [41] = experiment: Antimicrobial activity against Acinetobacter baumannii isolate 56 harboring GyrA Ser83-Leu and ParC Ser80-Leu mutation at pH 5.8; type: functional; in short: as §5
Acinetobacter baumannii [42] = experiment: Antimicrobial activity against Acinetobacter baumannii isolate 57 harboring GyrA Ser83-Leu and ParC Ser80-Phe mutation at pH 5.8; type: functional; in short: as §5
Acinetobacter baumannii [43] = experiment: Antimicrobial activity against adeB overexpressing Acinetobacter baumannii isolate 67 harboring GyrA Ser83-Leu and ParC Ser80-Leu mutation at pH 5.8; type: functional; in short: as §5
Acinetobacter baumannii [44] = experiment: Antimicrobial activity against Acinetobacter baumannii isolate 60 harboring GyrA Ser83-Leu and ParC Ser80-Leu mutation at pH 5.8

## O=C(O)c1cn(C2CC2)c2cc(N3CCNCC3)c(F)cc2c1=O [CIPROFLOXACIN]
Acinetobacter baumannii [1]
  MIC: 0.06 µg/mL (≈ 0.181 µM)
Acinetobacter baumannii [2]
  MIC: 0.12 µg/mL (≈ 0.362 µM)
Acinetobacter baumannii [3]
  MIC: 0.25 µg/mL (≈ 0.754 µM)
Acinetobacter baumannii [4]
  MIC: 0.25 µg/mL (≈ 0.754 µM)
Acinetobacter baumannii [5]
  MIC: 0.25 µg/mL (≈ 0.754 µM)
Acinetobacter baumannii [6]
  MIC: 0.5 µg/mL (≈ 1.51 µM)
Acinetobacter baumannii [7]
  MIC: 0.5 µg/mL (≈ 1.51 µM)
Acinetobacter baumannii [8]
  MIC: 0.5 µg/mL (≈ 1.51 µM)
Acinetobacter baumannii [9]
  MIC: 1 µg/mL (≈ 3.02 µM)
Acinetobacter baumannii [10]
  MIC: 1 µg/mL (≈ 3.02 µM)
Acinetobacter baumannii [11]
  MIC: 2 µg/mL (≈ 6.04 µM)
Acinetobacter baumannii [12]
  MIC: 4 µg/mL (≈ 12.1 µM)
Acinetobacter baumannii [13]
  MIC: 4 µg/mL (≈ 12.1 µM)
Acinetobacter baumannii [14]
  MIC: 32 µg/mL (≈ 96.6 µM)
Acinetobacter baumannii [15]
  MIC: 16 µg/mL (≈ 48.3 µM)
Acinetobacter baumannii [16]
  MIC: 16 µg/mL (≈ 48.3 µM)
Acinetobacter baumannii [17]
  MIC: 128 µg/mL (≈ 386 µM)
Acinetobacter baumannii [18]
  MIC: 128 µg/mL (≈ 386 µM)
Acinetobacter baumannii [19]
  MIC: 128 µg/mL (≈ 386 µM)
Acinetobacter baumannii [20]
  MIC: > 128 µg/mL
Acinetobacter baumannii [21]
  MIC: 2 µg/mL (≈ 6.04 µM)
Acinetobacter baumannii [22]
  MIC: 2 µg/mL (≈ 6.04 µM)
Acinetobacter baumannii [23]
  MIC: 2 µg/mL (≈ 6.04 µM)
Acinetobacter baumannii [24]
  MIC: 2 µg/mL (≈ 6.04 µM)
Acinetobacter baumannii [25]
  MIC: 2 µg/mL (≈ 6.04 µM)
Acinetobacter baumannii [26]
  MIC: 4 µg/mL (≈ 12.1 µM)
Acinetobacter baumannii [27]
  MIC: 4 µg/mL (≈ 12.1 µM)
Acinetobacter baumannii [28]
  MIC: 4 µg/mL (≈ 12.1 µM)
Acinetobacter baumannii [29]
  MIC: 4 µg/mL (≈ 12.1 µM)
Acinetobacter baumannii [30]
  MIC: 4 µg/mL (≈ 12.1 µM)
Acinetobacter baumannii [31]
  MIC: 4 µg/mL (≈ 12.1 µM)
Acinetobacter baumannii [32]
  MIC: 32 µg/mL (≈ 96.6 µM)
Acinetobacter baumannii [33]
  MIC: 32 µg/mL (≈ 96.6 µM)
Acinetobacter baumannii [34]
  MIC: 128 µg/mL (≈ 386 µM)
Acinetobacter baumannii [35]
  MIC: 128 µg/mL (≈ 386 µM)
Acinetobacter baumannii [36]
  MIC: 128 µg/mL (≈ 386 µM)
Acinetobacter baumannii [37]
  MIC: > 128 µg/mL
Acinetobacter baumannii [38]
  MIC: > 128 µg/mL
Acinetobacter baumannii [39]
  MIC: > 128 µg/mL
Acinetobacter baumannii [40]
  MIC: > 128 µg/mL
Acinetobacter baumannii [41]
  MIC: > 128 µg/mL
Acinetobacter baumannii [42]
  MIC: > 128 µg/mL
Acinetobacter baumannii [43]
  MIC: > 128 µg/mL
Acinetobacter baumannii [44]
  MIC: > 128 µg/mL
